ChEMBL document CHEMBL3865807, “Syntheses and photodynamic activity of some glucose-conjugated BODIPY dyes” (Eur J Med Chem, 2016)
pIC50: −log10 of the molar value. Active and inactive are the calls of the source. The rule behind the calls is not given here.

Key:
[1] = Photocytotoxicity against human A549 cells assessed as decrease in cell viability preincubated for 1 hr followed by 0.77 mW/cm2 white light irradiation for 80 mins measured after 24 hrs by MTT assay; format: functional, cell-based; conditions: A549, light or radiation study
Summary of the method: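 IC50 from MTT: A549 cells (1×10^4/well) given graded compound concentrations 1 h in serum-free DMEM (vehicle ≤0.1% DMSO), washed, photo-exposed 80 min at 0.77 mW/cm², regular medium 24 h; MTT 0.5 mg/mL 6 h, A550; viability relative to vehicle control; four replicates, three experiments, mean ± SEM.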

[2] = Cytotoxicity against human WI38 cells assessed as reduction in cell viability at 50 uM under dark condition by MTT assay; format: toxicity, cell-based; conditions: wi-38, 50 µM
[3] = Drug uptake in endoplasmic reticulum of human A549 cells at 100 nM measured up to 4 hrs by ER-Tracker green staining based confocal microscopy; format: ADME, cell-based; conditions: a549, 4 h, 0.1 µM
Summary of the method: (§1)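 Overnight-seeded A549 cells loaded with dye (100 nM), incubation periods 0.5-4 h tested, then ER-Tracker Green (500 nM) or MitoTracker Green (100 nM) for 30 min at 37 °C; washed, confocal imaging: trackers ex 488/em 500-530 nm, dye ex 543/em 560-640 nm; overlap of images judged.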

[4] = (§2) Cell cycle arrest in human A549 cells assessed as accumulation at subG1 phase at 2.5 uM preincubated for 1 hr followed by 0.77 mW/cm2 white light irradiation for 80 mins measured after 24 hrs by propidium iodide staining based flow cytometry (reference value: 8.2 +/- 1.1%); format: functional
[5] = as §2, with “hrs in presence of 100 uM of beta-carotene” for “hrs”; format: functional
A549 [6] = assay: Photocytotoxicity in human A549 cells assessed as decrease in cell survival at 2.5 uM preincubated for 1 hr followed by 0.77 mW/cm2 white light irradiation for 80 mins measured after 24 hrs in presence of caspase 9 inhibitor Z-LEHD-FMK by MTT assay; format: functional, cell-based
Summary of the method: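 Cells pre-incubated 1 h with caspase-9 inhibitor Z-LEHD-FMK (20 µM), then compound 2.5 µM for 1 h and light 80 min (0.77 mW/cm²); viability at 24 h by MTT; five replicates, mean ± SEM.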

[7] = Photocytotoxicity against human WI38 cells at 50 uM using 0.77 mW/cm2 white light irradiation by MTT assay; format: toxicity, cell-based; conditions: wi-38, 50 µM
A549 [8] = assay: Induction of apoptosis in human A549 cells assessed as accumulation at subG1 phase at 5 to 50 uM preincubated for 1 hr followed by 0.77 mW/cm2 white light irradiation for 30 mins measured after 24 hrs by propidium iodide staining based flow cytometry relative to control; format: functional
Summary of the method: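 Cells exposed 1 h to compound (5-50 µM; vehicle 0.1% DMSO), washed, then irradiated (0.77 mW/cm²) for 0, 30 or 80 min; after serum addition kept 24 h. PI/RNase A staining in hypotonic 0.1% citrate-0.1% Triton X-100, 30 min, 37 °C; sub-G1 peak by flow cytometry, debris gated out, ≥2×10^4 cells; five replicates, mean ± SEM.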

[9] = Drug uptake in human L-132 cells assessed as mean fluorescence intensity at 2.5 uM after 8 hrs by flow cytometry (reference value: 4.6 +/- 1.2); format: ADME, cell-based; conditions: l132, 8 h
[10] = Cell cycle arrest in human A549 cells assessed as accumulation at subG1 phase at 2.5 uM preincubated for 1 hr followed by 0.77 mW/cm2 white light irradiation for 80 mins measured after 24 hrs in presence of 5 mM of NAC by propidium iodide staining based flow cytometry (reference value: 8.2 +/- 1.1%); format: functional
Bos taurus [11] = species on record: Bos taurus; assay: Binding affinity to calf thymus duplex DNA by UV-visible spectra analysis
[12] = Drug uptake in mitochondria of human A549 cells at 100 nM measured up to 4 hrs by Mito-Tracker green staining based confocal microscopy; format: ADME; conditions: a549, 4 h, 0.1 µM; summary of the method: as §1
[13] = Drug uptake in human A549 cells assessed as mean fluorescence intensity at 2.5 uM after 24 hrs by flow cytometry (reference value: 5.4 +/- 1.5); format: ADME, cell-based; conditions: a549, 24 h
A549 [14] = assay: Induction of apoptosis in human A549 cells assessed as pro-caspase 3 level at 2.5 uM preincubated for 1 hr followed by 0.77 mW/cm2 white light irradiation for 80 mins measured after 24 hrs by immunoblot analysis relative to control; format: functional
Summary of the method: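 Whole-cell extracts from A549 cells (1×10^6) treated with 0 or 2.5 µM compound, photo-exposed 80 min, lysed in Tris pH 7.4/NaCl/EDTA/Triton with protease inhibitors; 30 µg protein on 12% SDS-PAGE, nitrocellulose, milk block, caspase-3 antibody overnight 4 °C, HRP secondary, chemiluminescence; band ratio to normal control (=1) after loading-control normalisation.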

[15] = Cytotoxicity against human L-132 cells assessed as reduction in cell viability at 50 uM under dark condition by MTT assay; format: toxicity, cell-based; conditions: l132, 50 µM
Bos taurus [16] = species on record: Bos taurus; assay: Binding affinity to calf thymus duplex DNA assessed as decrease in intensities of maximum absorption at 50 uM by spectrophotometric titration analysis
[17] = Drug uptake in human A549 cells assessed as mean fluorescence intensity at 2.5 uM after 2 hrs by flow cytometry (reference value: 5.4 +/- 1.5); format: ADME, cell-based; conditions: a549, 2 h
[18] = Drug uptake in human L-132 cells assessed as mean fluorescence intensity at 2.5 uM after 16 hrs by flow cytometry (reference value: 4.6 +/- 1.2); format: ADME, cell-based; conditions: l132, 16 h
[19] = as §2, with “hrs in presence of 50 uM of beta-carotene” for “hrs”; format: functional
[20] = Cytotoxicity against human A549 cells assessed as decrease in cell viability up to 200 uM after 48 hrs under dark condition by MTT assay; format: toxicity, cell-based; conditions: a549, 48 h
Summary of the method: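 Dark toxicity: A549 cells treated as in the MTT protocol (1 h compound exposure, serum-free medium, washed) with no light, then assessed at 48 h by MTT (0.5 mg/mL, 6 h, formazan in HCl/SDS, A550).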

A549 [21] = assay: Induction of morphological changes in human A549 cells assessed as cell shrinking up to 2.5 uM preincubated for 1 hr followed by 0.77 mW/cm2 white light irradiation for 80 mins measured after 24 hrs by phase contrast microscopy; format: functional, cell-based
Summary of the method: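 A549 cells (1×10^5/well) on coverslips given vehicle (0.1% DMSO) or compound (0.625, 1.25, 2.5 µM) for 1 h, then irradiated 80 min (0.77 mW/cm²); kept 24 h in regular medium and examined unstained by phase-contrast microscopy (40× objective); representative fields imaged; experiments done three times.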

[22] = Drug uptake in cytoplasm of human A549 cells at 1 uM after 0.25 to 3 hrs by Hoechst 33342 staining based fluorescence microscopy; format: ADME, cell-based; conditions: a549, 1 µM
Summary of the method: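 A549 cells on coverslips loaded with dyes (1 µM) for 0.25, 0.5, 1, 2 or 3 h at 37 °C, washed, counterstained with Hoechst 33342 (10 µM), mounted in 70% glycerol; red dye and blue nuclear fluorescence imaged by fluorescence microscopy (40×) and overlaid.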

In the case of CCC1=C(C)C2=C(C)c3c(C)c(CC)c(C)n3[B-](F)(F)[N+]2=C1/C=C/c1ccc(O[C@H]2O[C@H](CO)[C@@H](O)[C@H](O)[C@H]2O)cc1, the pIC50 [1] was 5.57, the Activity [2] was “Non-Toxic” and the Drug uptake [3] was “Active”. For the same molecule, the Activity [4] was 68.8%, the Activity [5] was 43.2% and the Activity (A549 [6]) was “Active”. For the same molecule, the Activity [7] was 5 to 7%, the “fold change (FC)” value (A549 [8]) was 2.8 - 3.3 and the Flu intensity [9] was 49.5. For the same molecule, the Activity [10] was 46.5%, the Kb (Bos taurus [11]) was 1.8 ×10⁴ /M and the Drug uptake [12] was “Active”. The Flu intensity [13] was 46.7, the “fold change (FC)” value (A549 [14]) was 0.2 and the Activity [15] was “Non-Toxic”. The Activity (Bos taurus [16]) was “Active”, the Flu intensity [17] was 95.3 to 98.5 and the Flu intensity [18] was 41.5. The Activity [19] was 51.8%, the Activity [20] was “Non-Toxic” and the Activity (A549 [21]) was “Active”. The Drug uptake [22] was “Active”.
